Series [1] relates to Trypanosoma brucei brucei. Kind of series: Anti-parasitic activity against bloodstream form of Trypanosoma brucei brucei Lister 427 after 48 hrs by MTS assay. The settings on record: Lister 427, 48 h. Format: functional. Put shortly:
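Bloodstream-form parasites grown in HMI-9 with 10% FBS at 37 °C, 7.5% CO2. 5,000 cells per well exposed to a range of compound concentrations, 0.1% DMSO, for 48 hrs at 37 °C. MTS (5% PMS) then added for 3 hrs at 37 °C, formazan read at 490 nm. Quadruplicate data normalized and fitted to a dose-response curve for IC50.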
Background: Tetrazolium assays rely on reduction of a dye to a coloured formazan, in cell work by metabolically active cells.

Series [2] has as its system HEK293. Nature of the series: Cytotoxicity against HEK293 cells assessed as reduction in cell viability after 48 hrs by MTT assay. The settings on record: Homo sapiens, HEK293, 48 h. Format: cell-based. Put shortly:
(§1)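 Cells kept in RPMI1640 with 10% heat-inactivated FBS, L-glutamine, pyruvate and pen-strep at 37 °C, 5% CO2. 3000 cells per well seeded for 24 hrs, then given a range of compound concentrations (DMSO final ≤0.1%) for 48 hrs. 0.5 mg/ml MTT for 2 hrs at 37 °C, dye dissolved in DMSO, absorbance at 570 nm. Quadruplicates normalized and fitted to a dose-response curve.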

A short description of series [3]: Cytotoxicity against mouse […] cells assessed as reduction in cell viability after 48 hrs by MTT assay. The format is cell-based. The method in brief: as §1
Series [4] is described as follows: Selectivity index, ratio of IC50 for HEK293 cells to IC50 for bloodstream form of Trypanosoma brucei brucei Lister 427. The format is toxicity. The settings on record: human, read-out: Ratio IC50.
The nature of series [5]: Selectivity index, ratio of IC50 for mouse […] cells to IC50 for bloodstream form of Trypanosoma brucei brucei Lister 427. The format is toxicity. The settings on record: read-out: Ratio IC50.
Series [6] relates to Trypanosoma brucei brucei. Kind of series: Inhibition of tubulin polymerization in Trypanosoma brucei brucei Lister 427 incubated for 7 hrs by Western blot analysis. Put shortly:
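Parasites treated with 0.5% DMSO or different doses of compound for 7 hrs. Cells washed in TDB buffer pH 7.4, then lysed in Pipes pH 6.8 buffer with 0.2% Triton X-100 for 5 mins at 30 °C. Supernatant (soluble) and pellet (polymerized) fractions separated by centrifugation. Lysate from equal cell numbers run on 10% SDS-PAGE, western blot with TAT-1 tubulin antibody.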
A general note: In western blotting, separated proteins are transferred to a membrane and probed.

Molecules are shown by their SMILES. pIC50: −log10 of the molar value.

Take `CN(c1ccc(NC(=O)c2cc(C(F)(F)F)cc(C(F)(F)F)c2)cc1OCc1ccccc1C(F)(F)F)S(C)(=O)=O`: the figures for the pIC50 in series [1], in series [2] and in series [3] were 5.01, below 3.30 and below 3.30, respectively. For the same compound, the selectivity ratio in series [4] and in series [5] was above 51 throughout.
In the case of `Cc1ccc(C(F)(F)F)cc1COc1cc(NC(=O)c2cc(C(F)(F)F)cc(C(F)(F)F)c2)ccc1N(C)S(C)(=O)=O`, the pIC50 is 4.81 in series [1], below 3.30 in series [2] and below 3.30 in series [3]. In addition, the selectivity ratio in series [4] and in series [5] was above 32 each time.
For the compound `CN(c1ccc(NC(=O)c2cc(C(F)(F)F)cc(C(F)(F)F)c2)cc1OCc1cccc(C(=N)N)c1)S(C)(=O)=O`, the pIC50 in series [1] was below 4.30; in series [2], below 3.30; in series [3], below 3.30. Further, the selectivity ratio in series [4] and in series [5] was above 10 throughout.
Take `CN(c1ccc(NC(=O)c2ccc(C(F)(F)F)cc2C(F)(F)F)cc1OCc1ccccc1C(F)(F)F)S(C)(=O)=O`: the pIC50 in series [1] was 4.88; in series [2], 4.46; in series [3], below 3.30. Moreover, the selectivity ratio in series [4] was 3; in series [5], above 38.
For the compound `CN(c1ccc(NC(=O)c2ccc(C(F)(F)F)cc2C(F)(F)F)cc1OCc1cccc(C(F)(F)F)c1)S(C)(=O)=O`, the pIC50 is 5.07 in series [1], 4.09 in series [2] and below 3.30 in series [3]. The selectivity ratio in series [4] was 10; in series [5] it was above 59.
Regarding `CN(c1ccc(NC(=O)c2cc(C(F)(F)F)cc(C(F)(F)F)c2)cc1OCc1cccc(C(F)(F)F)c1)S(=O)(=O)Cc1ccccc1`, the pIC50 in series [1] is 5.68; in series [2], 4.22; in series [3], 4.16. The selectivity ratio in series [4] is 33; in series [5], 29.
With `CN(c1ccc(NC(=O)c2cc(C(F)(F)F)cc(C(F)(F)F)c2)cc1OCc1ccccc1C(F)(F)F)S(=O)(=O)Cc1ccccc1`, the figures for the pIC50 in series [1], in series [2] and in series [3] were 5.15, below 3.30 and below 3.30, respectively. In addition, the selectivity ratio in series [4] and in series [5] was above 70 throughout.
Turning to `CCCCCCOc1cc(NC(=O)c2cc(C(F)(F)F)cc(C(F)(F)F)c2)ccc1N(C)S(C)(=O)=O`, the pIC50 in series [1] was 4.64; in series [2], below 3.30; in series [3], below 3.30. For the same compound, the selectivity ratio in series [4] and in series [5] was above 22 each time.
With `CN(c1ccc(NC(=O)c2ccc(C(F)(F)F)cc2C(F)(F)F)cc1OCc1cccc(C(F)(F)F)c1)S(=O)(=O)Cc1ccccc1`, the pIC50 in series [1] was 5.75; in series [2] it was 3.76; in series [3], 4.69. The selectivity ratio in series [4] worked out at 12; in series [5] it was 99.
With `CN(c1ccc(NC(=O)c2cc(C(F)(F)F)cc(C(F)(F)F)c2)cc1OCc1ccc(C(F)(F)F)cc1)S(=O)(=O)Cc1ccccc1`, the pIC50 in series [1] was 5.47; in series [2], 3.53; in series [3], below 3.30. The values for the selectivity ratio in series [4] and in series [5] were above 147 and 86, respectively.
Take `Cc1ccc(C)c(COc2cc(Nc3nccc(N)n3)ccc2N(C)S(C)(=O)=O)c1`: the pIC50 in series [1] was below 4.30; in series [2], below 3.30; in series [3], below 3.30. Moreover, the selectivity ratio in series [4] and in series [5] was above 10 in each case.
With `CCS(=O)(=O)N(C)c1ccc(NC(=O)c2ccc3c(c2)OCO3)cc1OCc1cccc(C#N)c1`, the pIC50 is 4.63 in series [1], below 3.30 in series [2] and below 3.30 in series [3]. Further, the selectivity ratio in series [4] and in series [5] was above 21 in each case.
Turning to `CN(c1ccc(NC(=O)c2ccc(C(F)(F)F)cc2C(F)(F)F)cc1OCc1ccccc1C(F)(F)F)S(=O)(=O)Cc1ccccc1`, the pIC50 in series [1] was 4.98; in series [2] it was below 3.30; in series [3], 3.80. Besides, the selectivity ratio in series [4] is 15; in series [5], above 48.
`CN(c1ccc(NC(=O)c2cc(C(F)(F)F)cc(C(F)(F)F)c2)cc1OCc1cccc(C(F)(F)F)c1)S(C)(=O)=O`: the pIC50 is 5.07 in series [1], 4.27 in series [2] and below 3.30 in series [3]. For the same compound, the selectivity ratio was 6 in series [4] and above 58 in series [5].
The matching figures for `CCCCCCOc1cc(NC(=O)c2cc(C(F)(F)F)cc(C(F)(F)F)c2)ccc1N(C)S(=O)(=O)Cc1ccccc1`: 5.11, 4.16, 4.88, 2 and 9.
Regarding `CN(c1ccc(NC(=O)c2ccc(C#N)cc2)cc1OCc1ccc(C(F)(F)F)cc1)S(=O)(=O)Cc1ccccc1`, the pIC50 in series [1] was 7.15; in series [2], below 3.30; in series [3], below 3.30. For the same compound, the selectivity ratio in series [4] and in series [5] was above 7140 each time. Moreover, the inhibition result in series [6] is “Dose-dependent effect”.
For `CCCCCCOc1cc(NC(=O)c2ccc(C(F)(F)F)cc2C(F)(F)F)ccc1N(C)S(C)(=O)=O`, the pIC50 was 4.52 in series [1], below 3.30 in series [2] and below 3.30 in series [3]. Besides, the selectivity ratio in series [4] and in series [5] was above 17 throughout.
In the case of `Cc1ccc(C(F)(F)F)cc1COc1cc(NC(=O)c2ccc(C(F)(F)F)cc2C(F)(F)F)ccc1N(C)S(C)(=O)=O`, the pIC50 in series [1] was 4.89; in series [2] it was 3.99; in series [3], below 3.30. For the same compound, the selectivity ratio in series [4] was 8; in series [5], above 38.

Usually pIC50 stands for the IC50 on a negative log10 scale, so that one unit is a factor of ten.
